According to ChEMBL document CHEMBL1128490, “(+/-)-(Z)-2-(aminomethyl)-1-phenylcyclopropanecarboxamide derivatives as a new prototype of NMDA receptor antagonists” (J Med Chem, 1995):

Legend:
Mus musculus [1] = test: Percentage protection against NMDA-induced lethality in mice by the compound at 40 mg/Kg administered ip 60 mins before iv administration of NMDA in the lethal dose of 90 mg/Kg.; assay type: functional
Method in brief: (§1)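 Male ddY mice (20-28 g), groups of 10, given test compound in saline by intraperitoneal injection. 60 min later they were challenged with a lethal intravenous dose of NMDA (90 mg/kg) in saline. The read-out is protection from NMDA-induced death.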

Mus musculus [2] = test: Percentage protection against NMDA-induced lethality in mice by the compound at 20 mg/Kg administered ip 60 mins before iv administration of NMDA in the lethal dose of 90 mg/Kg.; assay type: functional; method in brief: as §1
Glutamate NMDA receptor = test: Inhibition of [3H]MK-801 binding to NMDA receptor of rat cerebral cortical synaptic membrane

Work on `CCN(CC)C(=O)[C@@]1(c2ccccc2)C[C@H]1CCN` yielded a Protection (Mus musculus [1]) of 20%, a Protection (Mus musculus [2]) of 30% and an IC50 (Glutamate NMDA receptor) of 10 µM.
With `CCN(CC)C(=O)[C@@]1(c2ccccc2)C[C@H]1CN` [LEVOMILNACIPRAN] the Protection (Mus musculus [1]) was 100%, the Protection (Mus musculus [2]) was 60% and the IC50 (Glutamate NMDA receptor) was 6.3 µM.
For `CCN(CC)C(=O)[C@@]1(c2ccccc2)C[C@H]1CN=[N+]=[N-]`, the IC50 (Glutamate NMDA receptor) was greater than 100 µM.
In the case of `CCOC(=O)[C@@]1(c2ccccc2)C[C@H]1CN`, the IC50 (Glutamate NMDA receptor) is reported as greater than 100 µM.
`CCN(CC)C(=O)[C@@]1(c2ccccc2)C[C@H]1Cn1ccnc1C` showed an IC50 (Glutamate NMDA receptor) greater than 100 µM.
`CCN(CC)C(=O)[C@@]1(c2ccccc2)C[C@H]1CO` was tested, and the IC50 (Glutamate NMDA receptor) was greater than 100 µM.
Molecule `CCN(CC)C(=O)[C@@]1(c2ccccc2)C[C@H]1CN(C)C` has a Protection (Mus musculus [1]) of 40%, a Protection (Mus musculus [2]) of 10% and an IC50 (Glutamate NMDA receptor) of 88 µM.
`CCN(CC)C(=O)[C@@]1(c2ccccc2)C[C@H]1C=O` gave an IC50 (Glutamate NMDA receptor) greater than 100 µM.
With `CCN(CC)C(=O)[C@@]1(c2ccccc2)C[C@H]1CNC` the Protection (Mus musculus [1]) was 30%, the Protection (Mus musculus [2]) was 20% and the IC50 (Glutamate NMDA receptor) was 13 µM.
`NC[C@@H]1C[C@@]1(C(=O)O)c1ccccc1` was tested, and the IC50 (Glutamate NMDA receptor) was greater than 100 µM.
